In article PMC8109618 (Bioorganic & medicinal chemistry, 2020):

Assays:
hFXIa [1] = molecular target: T1, hFXIa (Homo sapiens, UniProt P03951); assay type: biochemical
Procedure, shortened: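 Human plasma FXIa. The initial rate of S-2366 ([…]) hydrolysis was taken from the linear A405 rise, with under 10% substrate consumed. S-2366 was varied from 0.03 to 2 mM at a fixed test compound concentration. Buffer was 50 mM Tris-HCl pH 7.4 with 150 mM NaCl, 0.1% PEG8000 and 0.02% Tween80, at 37 °C. KM and VMAX came from a nonlinear hyperbolic Michaelis–Menten fit.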

hFXIa [2] = molecular target: T1, hFXIa; test: Analytical ultracentrifugation of hFXIa–inhibitor complex; conditions: 100 μM inhibitor, 20 °C; dimeric form, same as hFXIa alone
hFXIa–DEGR = hFXIa–DEGR (Homo sapiens, UniProt P03951); test: Fluorescence titration of active site dansylated hFXIa; assay type: binding
hFXIa [3] = molecular target: T1, hFXIa; test: Direct inhibition of hFXIa, chromogenic substrate; assay type: biochemical; conditions: for selectivity for hFXIa over FXa and trypsin: based on inhibition at >200 μM
trypsin = molecular target: T2, trypsin (Bos taurus, UniProt P00760); test: Direct inhibition of trypsin, chromogenic substrate; assay type: biochemical, bovine; conditions: not shown
T2 sequence (P00760 24-246): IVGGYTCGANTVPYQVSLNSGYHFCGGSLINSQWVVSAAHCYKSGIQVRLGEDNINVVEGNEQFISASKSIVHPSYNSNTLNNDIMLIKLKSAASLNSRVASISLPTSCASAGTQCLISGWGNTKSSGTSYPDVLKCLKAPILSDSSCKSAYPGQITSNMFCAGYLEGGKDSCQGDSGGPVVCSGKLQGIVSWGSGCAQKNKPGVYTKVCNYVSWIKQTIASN
Procedure, shortened: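 Bovine trypsin was held as stock in 50 mM Tris-HCl, pH 7.4, 150 mM NaCl, 0.1% PEG8000, 0.02% Tween80. The assay used 2.5 ng/ml enzyme with 80 μM S-2222 (in-well) at 37 °C, pH 7.4. Percent inhibition was calculated from the ratio of activity with versus without test compound.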

FXa = FXa (Homo sapiens, UniProt P00742); test: Direct inhibition of FXa, chromogenic substrate; assay type: biochemical; conditions: not shown
Procedure, shortened: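 Human plasma FXa was held as stock in 20 mM Tris-HCl, pH 7.4, 100 mM NaCl, 2.5 mM CaCl2, 0.1% PEG8000, 0.02% Tween80. […] Percent inhibition came from the ratio of proteolytic activity with versus without test compound.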

T1 sequence (P03951 388-625 limits assumed): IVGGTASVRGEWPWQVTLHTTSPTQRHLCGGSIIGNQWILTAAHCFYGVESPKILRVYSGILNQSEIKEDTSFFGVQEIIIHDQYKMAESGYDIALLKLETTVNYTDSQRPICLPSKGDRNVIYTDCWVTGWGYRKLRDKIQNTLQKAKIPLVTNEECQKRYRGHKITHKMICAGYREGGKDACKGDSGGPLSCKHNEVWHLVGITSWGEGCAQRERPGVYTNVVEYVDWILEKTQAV
T1 sequence (P03951 19-387 partner limits assumed): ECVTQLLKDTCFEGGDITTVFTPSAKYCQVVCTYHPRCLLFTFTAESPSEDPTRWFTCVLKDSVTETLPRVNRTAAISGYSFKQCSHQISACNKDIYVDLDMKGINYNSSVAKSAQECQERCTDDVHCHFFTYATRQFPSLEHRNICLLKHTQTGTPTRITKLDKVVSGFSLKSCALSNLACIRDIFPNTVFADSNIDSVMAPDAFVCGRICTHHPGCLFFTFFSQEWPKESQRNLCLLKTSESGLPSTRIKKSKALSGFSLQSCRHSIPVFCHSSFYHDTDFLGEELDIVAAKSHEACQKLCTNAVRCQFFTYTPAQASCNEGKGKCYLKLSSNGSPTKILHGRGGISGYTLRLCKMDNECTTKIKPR
Chain of hFXIa–DEGR (P03951 388-625 limits assumed): as the sequence (P03951 388-625 limits assumed) above
Chain of hFXIa–DEGR (P03951 19-387 partner limits assumed): as the sequence (P03951 19-387 partner limits assumed) above
Chain of FXa (P00742 235-488 limits assumed): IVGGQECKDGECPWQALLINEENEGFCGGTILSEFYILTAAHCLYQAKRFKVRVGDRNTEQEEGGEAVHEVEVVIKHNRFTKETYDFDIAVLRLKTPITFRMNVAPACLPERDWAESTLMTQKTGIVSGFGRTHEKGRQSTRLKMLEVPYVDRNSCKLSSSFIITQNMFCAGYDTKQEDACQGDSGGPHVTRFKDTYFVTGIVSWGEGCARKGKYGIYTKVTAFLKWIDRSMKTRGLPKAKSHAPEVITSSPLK
Chain of FXa (P00742 41-179 partner limits assumed): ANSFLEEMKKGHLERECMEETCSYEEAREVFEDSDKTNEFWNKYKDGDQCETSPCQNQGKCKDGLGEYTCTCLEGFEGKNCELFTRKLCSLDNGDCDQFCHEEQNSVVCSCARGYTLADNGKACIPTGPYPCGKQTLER

selectivity for hFXIa over FXa and trypsin (hFXIa [3]) [fold]	concentration at which trypsin is inhibited (trypsin) [µM]	concentration at which FXa is inhibited (FXa) [µM]	Compound	other results
–	–	–	O=c1c2ccccc2nc(-c2ccc(OS(=O)(=O)[O-])cc2)n1CCCCCCCCCn1c(-c2ccc(OS(=O)(=O)[O-])cc2)nc2ccccc2c1=O.[Na+].[Na+] [Inhibitor 19S]	mechanism of inhibition (hFXIa [1]; KM invariant, VMAX decreased): non-competitive; VMAX (hFXIa [1]; at 120 μM inhibitor, pH 7.4, 37 °C): 9.7±0.37 mAU/min; sedimentation coefficient s of hFXIa–inhibitor complex (hFXIa [2]): 6.6 S; n (Hill coefficient) (hFXIa–DEGR; 250 nM FXIa–DEGR, pH 7.4, 37 °C): 5.0±0.4
–	–	–	O=c1c2ccccc2nc(-c2ccc(OS(=O)(=O)[O-])cc2)n1CCCCCn1c(-c2ccc(OS(=O)(=O)[O-])cc2)nc2ccccc2c1=O.[Na+].[Na+] [Inhibitor 11S]	increase in potency as compared to the monomeric fragment (hFXIa [3]; IC50 ratio vs monomer 2S): ~ 7 fold
> 25	> 200	> 200	O=c1c2ccccc2nc(-c2ccc(OS(=O)(=O)[O-])cc2)n1CCCCCCCCCCn1c(-c2ccc(OS(=O)(=O)[O-])cc2)nc2ccccc2c1=O.[Na+].[Na+] [Inhibitor 20S]	–
–	–	–	O=c1[nH]c(-c2ccc(OS(=O)(=O)[O-])cc2)nc2ccccc12.[Na+] [Inhibitor 2S]	fold higher KD than the next compound (hFXIa–DEGR; 2S vs 18S, 18S vs 19S): ~ 3.2 fold
> 25	> 200	> 200	O=c1c2ccccc2nc(-c2ccc(OS(=O)(=O)[O-])cc2)n1CCCCCCCCCCCn1c(-c2ccc(OS(=O)(=O)[O-])cc2)nc2ccccc2c1=O.[Na+].[Na+] [Inhibitor 21S]	–
